Published values collected from several papers.
Each line is one published result; the experiments were not run side by side.
PIK3CA: Phosphatidylinositol 4,5-bisphosphate 3-kinase catalytic subunit alpha isoform (PIK3CA, Homo sapiens, UniProt P42336)
CELA1: Chymotrypsin-like elastase family member 1 (CELA1, Sus scrofa, UniProt P00772)
PIKFYVE: 1-phosphatidylinositol 3-phosphate 5-kinase (PIKFYVE, Homo sapiens, UniProt Q9Y2I7)
PDE9A: High affinity cGMP-specific 3',5'-cyclic phosphodiesterase 9A (PDE9A, Homo sapiens, UniProt O76083)
KDR: Vascular endothelial growth factor receptor 2 (KDR, Homo sapiens, UniProt P35968)
AVPR1A: Vasopressin V1a receptor (AVPR1A, Homo sapiens, UniProt P37288)

Nc1ncc(-c2nc(N3CCOCC3)nc(N3C[C@H]4CC[C@@H](C3)O4)n2)c(C(F)F)n1
IC50 (PIK3CA; ligand displacement, TR-FRET): 0.0422 µM

Cc1ccc(C(C)C)cc1NC(=O)COC(=O)c1cc(O)cc(O)c1
IC50 (CELA1; enzyme activity, inhibitor, absorbance): 33.7 µM

COC(C)(C)C#Cc1ccc2[nH]c3c(c2c1)-c1nc(N)ncc1CCC3
IC50 (PIKFYVE; enzyme activity, inhibitor, ADP detection): 0.0062 µM

CCCC1CNCc2c1[nH]c(=O)c(C#N)c2N1CCC2(CC1)CC2(F)F (stereo not shown)
IC50 (PDE9A; enzyme activity, inhibitor, radiometric): 0.069 µM

CC1(C)CC(=O)c2cc(-c3nc(-c4ccc(Cl)cc4)cs3)c(=O)n(-c3ccccc3C(F)(F)F)c2C1
IC50 (Isocitrate dehydrogenase [NADP] cytoplasmic (IDH1, Homo sapiens, UniProt O75874, R132C); enzyme activity, inhibitor): 0.2 µM

C[C@H](CS)C(=O)N1CCC[C@@H]1C(=O)O
IC50 (Beta-lactamase L1 (Stenotrophomonas maltophilia, UniProt P52700); enzyme activity, inhibitor): 67.1 µM

CC(C)(C#Cc1ccc2[nH]c3c(c2c1)-c1nc(N)ncc1CCC3)NS(C)(=O)=O
IC50 (PIKFYVE; enzyme activity, inhibitor, ADP detection): 0.14 µM

CSc1ccc(/C=C2/C(C)=C(CC(=O)O)c3cc(F)ccc32)cc1
IC50 (PDE9A; enzyme activity, inhibitor): > 100 µM

O=C1NC(=S)S/C1=C\c1c[nH]c2ccccc12
IC50 (PIK3CA; enzyme activity, inhibitor, radiometric): > 100 µM

C=C(C)CCOP(=O)(O)OP(=O)(O)OP(=O)(O)OC[C@H]1O[C@@H](n2cnc3c(N)ncnc32)[C@H](O)[C@@H]1O
IC50 (Glycogen synthase kinase-3 beta (GSK3B, Homo sapiens, UniProt P49841); enzyme activity, inhibitor, radiometric): 4.3 µM

NC(=O)[C@H](CCCN=C(N)CF)NC(=O)c1ccccc1
IC50 (Protein-arginine deiminase type-1 (PADI1, Homo sapiens, UniProt Q9ULC6); enzyme activity, inhibitor): 29.5 µM

NC(=O)c1ccc[n+]([C@@H]2O[C@H](COP(=O)([O-])OP(=O)(O)OC[C@H]3O[C@@H](n4cnc5c(N)ncnc54)[C@H](O)[C@@H]3O)[C@@H](O)[C@H]2O)c1
IC50 (Protein mono-ADP-ribosyltransferase PARP15 (PARP15, Homo sapiens, UniProt Q460N3); enzyme activity, inhibitor): 637 µM

Cc1ccc(C(C)C)cc1NC(=O)COC(=O)/C=C/c1ccc(O)cc1
IC50 (CELA1; enzyme activity, inhibitor, absorbance): 23.3 µM

CNC(=O)c1cc2c(Oc3ccc(NC(=O)C4(C(=O)Nc5ccc(F)cc5)CC4)cc3)ccnc2cc1OC
IC50 (KDR; enzyme activity, inhibitor, TR-FRET): 0.0121 µM

NC(=O)c1ccc(Oc2ccc(C(N)=O)cc2)cc1
IC50 (Protein mono-ADP-ribosyltransferase PARP11 (PARP11, Homo sapiens, UniProt Q9NR21); enzyme activity, inhibitor): 0.93 µM

CCOc1ccc2c(-c3cc(C)nc(Nc4cc(OC)cc(C(F)(F)F)c4)n3)cnn2n1
IC50 (Dual specificity tyrosine-phosphorylation-regulated kinase 2 (DYRK2, Homo sapiens, UniProt Q92630); enzyme activity, inhibitor): > 10 µM

COc1ccc([N+](=O)[O-])cc1/C=C1\SC(=S)NC1=O
IC50 (PIK3CA; enzyme activity, inhibitor, radiometric): 28 µM

NCCCC[C@H](NC(=O)[C@@H]1CCCN1C(=O)[C@@H]1CSSC[C@H](NC(=O)CNC(=O)CNC(=O)CN)C(=O)N[C@@H](Cc2ccc(O)cc2)C(=O)N[C@@H](Cc2ccccc2)C(=O)N[C@@H](CCC(N)=O)C(=O)N[C@@H](CC(N)=O)C(=O)N1)C(=O)NCC(N)=O
IC50 (AVPR1A; ligand displacement, radioligand; cell membranes): 1.7 µM

Cc1ccc(C(C)C)cc1NC(=O)COC(=O)/C=C/c1ccccc1
IC50 (CELA1; enzyme activity, inhibitor, absorbance): 5.01 µM

COc1ccc(C2=NN(C3CCCCCC3)C(=O)[C@@H]3CC=CC[C@H]23)cc1-c1ccc(C(N)=O)cc1 (relative stereo)
IC50 (PDE9A; enzyme activity, inhibitor): > 10 µM

Cn1cc(C2=C(c3coc4ccccc34)C(=O)NC2=O)c2cc(Br)ccc21
IC50 (PIK3CA; enzyme activity, inhibitor): 0.87 µM

COc1ccc(CNc2c(CO)cnc3c(C4CC4)cc(C#N)cc23)cn1
IC50 (PDE9A; enzyme activity, inhibitor): > 10 µM

CC(=O)C1=C(C)N(c2cccc(C(F)(F)F)c2)C(=O)N[C@@H]1c1ccc(C#N)nc1
IC50 (CELA1; enzyme activity, inhibitor): > 30 µM

O=[N+]([O-])c1ccc(N2CCN(S(=O)(=O)c3ccc(F)cc3)CC2)cc1NCc1cccnc1
IC50 (ATP-sensitive inward rectifier potassium channel 1 (Homo sapiens, UniProt P48048); ion flux, inhibitor): 1.9 µM

CCOc1ccc(/C=C2\SC(=S)NC2=O)cc1
IC50 (PIK3CA; enzyme activity, inhibitor, radiometric): 5.4 µM

CCC(C)(O)C#Cc1ccc2[nH]c3c(c2c1)-c1nc(N)ncc1CCC3 (stereo not shown)
IC50 (PIKFYVE; enzyme activity, inhibitor, ADP detection): 0.0019 µM

CC(C)(C)n1nc(-c2cnc3cc(OC4CC4)ccc3c2)c(C(N)=O)c1N
IC50 (Dual specificity mitogen-activated protein kinase kinase 1 (MAP2K1, Homo sapiens, UniProt Q02750); cell-free assay): 8.23 µM

COc1ccc(S(=O)(=O)ON=C2C=C(C)C(=O)C(C)=C2)cc1
IC50 (Histone acetyltransferase KAT6B (Homo sapiens, UniProt Q8WYB5); enzyme activity, inhibitor, radiometric): > 100 µM

O=C1NC(=S)S/C1=C\c1cc(Br)cc(Br)c1
IC50 (PIK3CA; enzyme activity, inhibitor, radiometric): > 100 µM

CC1(C)C(/C=C/C=C2/N(CCCc3ccccc3)c3ccc(Cl)cc3C2(C)C)=[N+](CCCc2ccccc2)c2ccc(Cl)cc21
IC50 (Protein arginine N-methyltransferase 8 (PRMT8, Homo sapiens, UniProt Q9NR22); enzyme activity, inhibitor, radiometric): 1.87 µM

O=C1NC(=S)S/C1=C\c1ccc(C(=O)O)cc1
IC50 (PIK3CA; enzyme activity, inhibitor, radiometric): > 100 µM

Nc1ncc(-c2nc(N3CCOCC3)nc(N3[C@@H]4CC[C@H]3COC4)n2)c(C(F)F)n1
IC50 (PIK3CA; ligand displacement, TR-FRET): 0.033 µM

CC(C)C[C@H](NC(=O)[C@H](C)NC(=O)[C@H](CCCCN)NC(=O)[C@H](CCCCN)NC(=O)[C@@H](N)CCCCN)C(=O)N[C@@H](CC(N)=O)C(=O)N[C@@H](CCCNC(=N)N)C(=O)N[C@@H](CCC(N)=O)C(=O)N[C@@H](CC(C)C)C(=O)NCC(=O)N[C@H](C(=O)N[C@@H](C)C(=O)N[C@@H](C)C(N)=O)C(C)C
IC50 (MAP kinase-activated protein kinase 2 (MAPKAPK2, Homo sapiens, UniProt P49137); enzyme activity, inhibitor, radiometric): 31 µM

Cc1ccc(C(C)C)cc1NC(=O)COC(=O)c1ccc(O)cc1O
IC50 (CELA1; enzyme activity, inhibitor, absorbance): 32.9 µM

COc1cc(O)c(CC=C(C)C)c2c1C(=O)CC(c1ccc(O)cc1)O2 (stereo not shown)
IC50 (Cytochrome P450 1A1 (CYP1A1, Homo sapiens, UniProt P04798); enzyme activity, inhibitor, fluorescence; 15 min, pH 7.4): 1.6 µM

CN1CCN(c2ccc(Nc3ncc4cc(C#N)c(=O)n(C5CCCC5)c4n3)cc2)CC1
IC50 (Activin receptor type-1-like (ACVRL1, Homo sapiens, UniProt P37023); enzyme activity, inhibitor): 0.449 µM

COc1cccc(/C=C2\SC(=S)NC2=O)c1OCc1ccccc1
IC50 (PIK3CA; enzyme activity, inhibitor, radiometric): > 100 µM

C/C=C1\NC(=O)[C@H](C)NC(=O)[C@@H](NC(=O)[C@H](Cc2ccc(O)cc2)NC(=O)[C@@H](NC(=O)/C(C)=C/C)C(C)C)[C@@H](C)OC(=O)[C@H](CCCc2ccc(O)cc2)NC(=O)[C@@H](CCC(=O)OC)NC1=O
IC50 (CELA1; enzyme activity, inhibitor, absorbance): 2.23 µM

Cc1ccc(C(=O)Nc2ccc(Oc3cc4cnn(C)c4cc3-c3cn[nH]c3)c(F)c2)c(=O)n1-c1ccc(F)cc1
IC50 (KDR; enzyme activity, inhibitor, radiometric): 0.053 µM

O=C(Nc1c[nH]nc1C(=O)NC1CCNCC1)c1cc(F)cc(F)c1
IC50 (Cyclin-dependent kinase 16 (CDK16, Homo sapiens, UniProt Q00536); target engagement in cells, BRET): 1.9 µM

CC(=O)NC(C)(C)C#Cc1ccc2[nH]c3c(c2c1)-c1nc(N)ncc1CCC3
IC50 (PIKFYVE; target engagement in cells, BRET): > 10 µM

C/C=C1\NC(=O)[C@H](C)NC(=O)[C@@H](NC(=O)[C@@H](Cc2ccc(O)cc2)NC(=O)[C@@H](NC(=O)/C(C)=C/C)C(C)C)[C@@H](C)OC(=O)[C@H](CCc2ccc(O)cc2)NC(=O)[C@@H](CCC(=O)O)NC1=O
IC50 (CELA1; enzyme activity, inhibitor, absorbance): 2.14 µM

Cc1ccc(C(C)C)cc1NC(=O)COC(=O)/C=C/c1ccc(Cl)cc1
IC50 (CELA1; enzyme activity, inhibitor, absorbance): 35.8 µM

O=C1NC(=S)S/C1=C\c1cc([N+](=O)[O-])ccc1O
IC50 (PIK3CA; enzyme activity, inhibitor, radiometric): 23 µM

C[C@@H]1O[C@@H](OC[C@H]2O[C@@H](Oc3c(-c4ccc(O)cc4)oc4cc(O)cc(O)c4c3=O)[C@H](O[C@@H]3O[C@H](CO)[C@@H](O)[C@H](O)[C@H]3O)[C@@H](O)[C@@H]2O)[C@H](O)[C@H](O)[C@H]1O
IC50 (Prostaglandin G/H synthase 2 (PTGS2, Ovis aries, UniProt P79208); enzyme activity, inhibitor, absorbance): 45.2 µM

CC(C)(O)CC#Cc1ccc2[nH]c3c(c2c1)-c1nc(N)ncc1CCC3
IC50 (PIKFYVE; target engagement in cells, BRET): 0.29 µM

O=C1NC(=S)S/C1=C\c1ccccc1[N+](=O)[O-]
IC50 (PIK3CA; enzyme activity, inhibitor, radiometric): > 100 µM

O=C(O)CC[C@H](NC(=O)N[C@@H](CCCCNC(=O)[C@H](Cc1ccc2ccccc2c1)NC(=O)[C@H]1CC[C@H](CNC(=O)CN2CCN(CC(=O)O)CCN(CC(=O)O)CCN(CC(=O)O)CC2)CC1)C(=O)O)C(=O)O
IC50 (Glutamate carboxypeptidase 2 (FOLH1, Homo sapiens, UniProt Q04609); ligand displacement in cells, radioligand): 0.0122 µM

CCn1c(-c2nc3cc(C(=O)N4CCC[C@@H](N)C4)cc(OC)c3n2C)cc2cccnc21
IC50 (AVPR1A; calcium signal, antagonist, fluorescence): > 50.1 µM
